Blank lines part the entries; values can stand above or below the compound they belong to. The source made the active and inactive calls. The rule behind the calls is not given here.
How the values were obtained:
[1] = target: D(3) dopamine receptor (Homo sapiens, UniProt P35462); experiment: Displacement of [3H] Spiperone from human D3 receptor expressed in CHO cells by competitive radioligand binding assay; format: cell-based
[2] = target: D(1A) dopamine receptor (Homo sapiens, UniProt P21728); experiment: Displacement of [3H] SCH23390 from D1 receptor (unknown origin)
D(1A) dopamine receptor, sequence (P21728 whole entry): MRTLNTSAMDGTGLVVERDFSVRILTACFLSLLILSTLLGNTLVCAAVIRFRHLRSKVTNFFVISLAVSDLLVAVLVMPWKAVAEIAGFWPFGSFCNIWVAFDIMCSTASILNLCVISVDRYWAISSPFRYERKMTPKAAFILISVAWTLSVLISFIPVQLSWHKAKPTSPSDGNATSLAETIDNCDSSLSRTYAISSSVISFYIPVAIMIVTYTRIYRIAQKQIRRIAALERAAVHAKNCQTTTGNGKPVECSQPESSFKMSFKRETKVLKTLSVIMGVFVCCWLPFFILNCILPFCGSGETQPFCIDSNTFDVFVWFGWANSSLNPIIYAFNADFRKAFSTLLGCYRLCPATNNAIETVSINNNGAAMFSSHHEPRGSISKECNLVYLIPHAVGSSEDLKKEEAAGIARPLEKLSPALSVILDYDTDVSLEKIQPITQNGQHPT

[3] = target: T1, D(2) dopamine receptor (Homo sapiens, UniProt P14416); experiment: Displacement of [3H] Spiperone from human D2S receptor expressed in CHO cells by competitive radioligand binding assay; format: cell-based
T1 sequence (P14416 whole entry): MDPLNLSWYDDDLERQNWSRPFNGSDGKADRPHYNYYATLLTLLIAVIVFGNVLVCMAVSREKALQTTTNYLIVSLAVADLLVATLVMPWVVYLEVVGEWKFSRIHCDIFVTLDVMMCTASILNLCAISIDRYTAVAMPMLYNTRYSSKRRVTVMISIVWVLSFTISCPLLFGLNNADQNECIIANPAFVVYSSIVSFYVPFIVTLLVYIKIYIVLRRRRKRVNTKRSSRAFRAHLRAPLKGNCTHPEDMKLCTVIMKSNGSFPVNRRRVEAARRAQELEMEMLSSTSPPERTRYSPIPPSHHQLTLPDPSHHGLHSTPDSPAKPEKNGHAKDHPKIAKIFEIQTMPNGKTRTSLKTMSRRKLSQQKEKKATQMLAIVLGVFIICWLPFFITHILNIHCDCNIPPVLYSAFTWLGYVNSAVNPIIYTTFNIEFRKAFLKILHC

[4] = target: Delta-type opioid receptor (Homo sapiens, UniProt P41143); experiment: Displacement of [3H] diprenorphine from delta opioid receptor (unknown origin)
Delta-type opioid receptor, sequence (P41143 whole entry): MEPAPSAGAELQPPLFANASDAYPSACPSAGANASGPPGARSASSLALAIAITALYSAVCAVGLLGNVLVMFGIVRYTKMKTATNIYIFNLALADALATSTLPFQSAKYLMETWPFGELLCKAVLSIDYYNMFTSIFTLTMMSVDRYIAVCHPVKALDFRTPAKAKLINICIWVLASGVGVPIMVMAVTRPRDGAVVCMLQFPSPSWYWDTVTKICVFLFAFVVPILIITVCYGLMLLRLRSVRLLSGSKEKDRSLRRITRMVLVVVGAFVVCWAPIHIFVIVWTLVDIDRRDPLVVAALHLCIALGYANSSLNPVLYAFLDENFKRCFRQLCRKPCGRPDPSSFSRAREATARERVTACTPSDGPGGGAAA

[5] = target: Mu-type opioid receptor (Homo sapiens, UniProt P35372); experiment: Displacement of [3H] diprenorphine from mu opioid receptor (unknown origin)
Mu-type opioid receptor, sequence (P35372 whole entry): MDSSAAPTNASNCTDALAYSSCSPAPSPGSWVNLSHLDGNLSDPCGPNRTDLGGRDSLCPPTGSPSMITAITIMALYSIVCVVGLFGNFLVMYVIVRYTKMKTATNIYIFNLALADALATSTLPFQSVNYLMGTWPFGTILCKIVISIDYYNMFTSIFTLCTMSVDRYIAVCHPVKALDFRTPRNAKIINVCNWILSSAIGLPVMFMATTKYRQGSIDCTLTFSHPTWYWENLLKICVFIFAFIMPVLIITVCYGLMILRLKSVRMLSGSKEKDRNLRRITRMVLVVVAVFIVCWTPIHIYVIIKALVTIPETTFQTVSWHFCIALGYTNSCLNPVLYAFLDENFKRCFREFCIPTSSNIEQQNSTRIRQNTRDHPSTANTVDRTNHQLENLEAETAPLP
How it was run: (§1)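 Radioligand competition binding; Ki given as mean ± SD from two individual experiments, each run in triplicate.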

[6] = target: Beta-1 adrenergic receptor (Homo sapiens, UniProt P08588); experiment: Displacement of [3H] CGP12177 from beta1 adrenergic receptor (unknown origin)
Beta-1 adrenergic receptor, sequence (P08588 whole entry): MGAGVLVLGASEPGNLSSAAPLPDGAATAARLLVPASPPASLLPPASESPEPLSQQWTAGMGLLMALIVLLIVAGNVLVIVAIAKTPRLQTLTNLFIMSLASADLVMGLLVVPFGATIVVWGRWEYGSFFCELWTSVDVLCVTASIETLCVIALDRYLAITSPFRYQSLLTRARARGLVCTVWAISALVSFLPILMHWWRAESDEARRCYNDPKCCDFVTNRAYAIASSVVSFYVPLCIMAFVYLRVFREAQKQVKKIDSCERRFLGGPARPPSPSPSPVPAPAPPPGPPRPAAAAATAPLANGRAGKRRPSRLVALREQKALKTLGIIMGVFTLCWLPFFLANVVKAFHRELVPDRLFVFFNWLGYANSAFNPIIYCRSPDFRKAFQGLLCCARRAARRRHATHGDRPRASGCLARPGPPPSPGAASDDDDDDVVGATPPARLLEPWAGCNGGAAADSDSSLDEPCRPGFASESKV

[7] = target: T2, 5-hydroxytryptamine receptor 1A (Homo sapiens, UniProt P08908); experiment: Displacement of [3H] WAY100635 from 5HT1A receptor (unknown origin); how it was run: as §1
T2 sequence (P08908 whole entry): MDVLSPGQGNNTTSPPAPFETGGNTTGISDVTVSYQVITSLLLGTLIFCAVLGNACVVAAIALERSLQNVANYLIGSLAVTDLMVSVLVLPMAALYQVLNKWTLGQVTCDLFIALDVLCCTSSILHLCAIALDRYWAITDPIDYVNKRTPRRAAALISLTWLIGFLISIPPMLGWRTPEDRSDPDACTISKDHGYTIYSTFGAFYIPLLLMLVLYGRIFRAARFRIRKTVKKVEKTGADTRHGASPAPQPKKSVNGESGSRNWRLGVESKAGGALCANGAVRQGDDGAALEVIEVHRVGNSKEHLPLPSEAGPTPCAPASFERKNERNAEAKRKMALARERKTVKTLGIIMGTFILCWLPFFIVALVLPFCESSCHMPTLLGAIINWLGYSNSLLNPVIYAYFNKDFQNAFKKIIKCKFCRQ

[8] = target: D(1B) dopamine receptor (Homo sapiens, UniProt P21918); experiment: Displacement of [3H] SCH23390 from D5 receptor (unknown origin)
D(1B) dopamine receptor, sequence (P21918 whole entry): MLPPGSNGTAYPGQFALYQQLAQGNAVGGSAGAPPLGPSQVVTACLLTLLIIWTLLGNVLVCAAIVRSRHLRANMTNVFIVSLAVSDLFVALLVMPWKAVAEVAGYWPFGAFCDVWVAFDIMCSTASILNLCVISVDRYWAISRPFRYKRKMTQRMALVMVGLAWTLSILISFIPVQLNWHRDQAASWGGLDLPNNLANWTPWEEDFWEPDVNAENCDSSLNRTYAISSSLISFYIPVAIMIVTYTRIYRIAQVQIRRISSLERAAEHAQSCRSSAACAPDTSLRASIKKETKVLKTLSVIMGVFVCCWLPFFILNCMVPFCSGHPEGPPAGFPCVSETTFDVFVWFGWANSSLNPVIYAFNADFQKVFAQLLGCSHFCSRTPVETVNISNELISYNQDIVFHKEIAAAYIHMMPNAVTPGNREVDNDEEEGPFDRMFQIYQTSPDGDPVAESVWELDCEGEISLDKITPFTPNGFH

[9] = target: Beta-2 adrenergic receptor (Homo sapiens, UniProt P07550); experiment: Displacement of [3H] CGP12177 from beta2 adrenergic receptor (unknown origin)
Beta-2 adrenergic receptor, sequence (P07550 whole entry): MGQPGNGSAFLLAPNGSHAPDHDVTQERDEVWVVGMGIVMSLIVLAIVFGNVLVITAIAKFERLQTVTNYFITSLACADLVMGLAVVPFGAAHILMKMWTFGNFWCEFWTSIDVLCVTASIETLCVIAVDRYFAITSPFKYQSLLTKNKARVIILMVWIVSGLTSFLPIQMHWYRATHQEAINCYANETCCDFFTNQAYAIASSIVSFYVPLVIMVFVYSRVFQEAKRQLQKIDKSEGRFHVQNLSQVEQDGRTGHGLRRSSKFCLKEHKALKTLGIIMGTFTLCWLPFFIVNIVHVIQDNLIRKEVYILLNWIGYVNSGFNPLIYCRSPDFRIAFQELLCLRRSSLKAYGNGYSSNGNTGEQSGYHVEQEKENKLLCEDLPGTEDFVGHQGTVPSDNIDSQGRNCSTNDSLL

[10] = Drug metabolism in Sprague-Dawley rat liver microsomes assessed as unchanged remaining parent compound at 20 uM measured after 120 mins in presence of NADPH by LC-ESI-MS analysis; format: ADME, Microsome; settings: read-out: Drug metabolism
[11] = target: T3, Muscarinic acetylcholine receptor M2 (Homo sapiens, UniProt P08172); experiment: Displacement of [3H] NMS from muscarinic M2 receptor (unknown origin); how it was run: as §1
T3 sequence (P08172 whole entry): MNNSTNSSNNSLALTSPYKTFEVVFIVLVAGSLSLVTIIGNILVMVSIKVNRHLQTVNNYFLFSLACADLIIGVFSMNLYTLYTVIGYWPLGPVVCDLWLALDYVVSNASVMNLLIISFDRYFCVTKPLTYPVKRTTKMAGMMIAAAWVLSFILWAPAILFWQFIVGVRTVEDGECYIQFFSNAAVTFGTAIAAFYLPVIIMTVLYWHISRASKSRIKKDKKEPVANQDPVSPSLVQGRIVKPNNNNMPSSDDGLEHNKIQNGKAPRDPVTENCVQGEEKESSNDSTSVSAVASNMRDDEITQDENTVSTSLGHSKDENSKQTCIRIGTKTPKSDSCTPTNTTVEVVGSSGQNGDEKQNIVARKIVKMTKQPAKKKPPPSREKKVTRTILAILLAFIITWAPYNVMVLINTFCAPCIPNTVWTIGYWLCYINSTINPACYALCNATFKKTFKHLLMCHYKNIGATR

[12] = target: T4, Alpha-1A adrenergic receptor (Homo sapiens) (UniProt P35348); experiment: Antagonist activity at human alpha1A adrenergic receptor expressed in HEK293T cells assessed as accumulation of inositol monophosphate using d2-labelled IP1 conjugate incubated for 60 mins by HTRF assay; format: functional, cell-based
T4 sequence (whole entry): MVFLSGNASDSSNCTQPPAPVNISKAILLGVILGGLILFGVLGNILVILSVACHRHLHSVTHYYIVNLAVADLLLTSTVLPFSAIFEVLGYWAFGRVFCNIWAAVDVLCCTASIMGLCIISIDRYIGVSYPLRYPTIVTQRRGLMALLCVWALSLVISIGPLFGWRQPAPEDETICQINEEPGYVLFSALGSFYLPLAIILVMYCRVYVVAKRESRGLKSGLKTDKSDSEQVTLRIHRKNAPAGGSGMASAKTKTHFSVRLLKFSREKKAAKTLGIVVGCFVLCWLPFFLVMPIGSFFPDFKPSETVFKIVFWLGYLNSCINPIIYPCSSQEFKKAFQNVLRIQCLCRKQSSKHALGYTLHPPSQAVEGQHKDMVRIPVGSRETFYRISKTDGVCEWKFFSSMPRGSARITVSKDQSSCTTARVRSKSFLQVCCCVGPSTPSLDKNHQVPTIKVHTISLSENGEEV

[13] = target: T5, Alpha-1A adrenergic receptor (Homo sapiens, UniProt P35348); experiment: Displacement of [3H] prazosin from alpha1A adrenergic receptor (unknown origin)
T5 sequence (P35348 whole entry): T4 sequence (whole entry)

[14] = target: T6, Muscarinic acetylcholine receptor M1 (Homo sapiens, UniProt P11229); experiment: Displacement of [3H] NMS from muscarinic M1 receptor (unknown origin); how it was run: as §1
T6 sequence (P11229 whole entry): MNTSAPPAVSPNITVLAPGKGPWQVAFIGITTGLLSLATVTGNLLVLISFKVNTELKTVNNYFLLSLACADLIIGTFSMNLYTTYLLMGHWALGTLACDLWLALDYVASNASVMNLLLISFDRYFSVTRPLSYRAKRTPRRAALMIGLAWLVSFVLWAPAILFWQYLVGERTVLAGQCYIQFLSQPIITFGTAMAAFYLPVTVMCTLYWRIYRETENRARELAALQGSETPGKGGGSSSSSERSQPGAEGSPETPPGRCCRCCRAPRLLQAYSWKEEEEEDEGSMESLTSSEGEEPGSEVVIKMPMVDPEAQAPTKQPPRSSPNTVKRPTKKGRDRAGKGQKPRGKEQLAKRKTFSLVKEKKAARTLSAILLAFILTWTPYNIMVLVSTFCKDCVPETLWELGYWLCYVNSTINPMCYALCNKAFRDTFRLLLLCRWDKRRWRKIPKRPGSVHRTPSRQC

[15] = target: T7, Alpha-2A adrenergic receptor (Homo sapiens, UniProt P08913); experiment: Displacement of [3H] RX821002 from alpha2A adrenergic receptor (unknown origin)
T7 sequence (P08913 whole entry): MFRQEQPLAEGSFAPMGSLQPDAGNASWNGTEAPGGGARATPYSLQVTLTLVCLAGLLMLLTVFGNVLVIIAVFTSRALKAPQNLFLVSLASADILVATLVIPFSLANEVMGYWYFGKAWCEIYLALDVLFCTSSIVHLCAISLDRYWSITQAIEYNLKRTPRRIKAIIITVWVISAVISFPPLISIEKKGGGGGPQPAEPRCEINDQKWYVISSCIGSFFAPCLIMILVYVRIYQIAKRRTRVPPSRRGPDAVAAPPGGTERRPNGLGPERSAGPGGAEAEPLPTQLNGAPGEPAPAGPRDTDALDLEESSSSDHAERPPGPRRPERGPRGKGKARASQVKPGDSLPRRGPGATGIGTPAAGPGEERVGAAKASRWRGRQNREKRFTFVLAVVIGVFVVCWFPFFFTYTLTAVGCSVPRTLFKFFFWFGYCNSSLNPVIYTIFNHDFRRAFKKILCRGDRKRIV

[16] = target: Muscarinic acetylcholine receptor M3 (Homo sapiens, UniProt P20309); experiment: Displacement of [3H] NMS from muscarinic M3 receptor (unknown origin); how it was run: as §1
Muscarinic acetylcholine receptor M3, sequence (P20309 whole entry): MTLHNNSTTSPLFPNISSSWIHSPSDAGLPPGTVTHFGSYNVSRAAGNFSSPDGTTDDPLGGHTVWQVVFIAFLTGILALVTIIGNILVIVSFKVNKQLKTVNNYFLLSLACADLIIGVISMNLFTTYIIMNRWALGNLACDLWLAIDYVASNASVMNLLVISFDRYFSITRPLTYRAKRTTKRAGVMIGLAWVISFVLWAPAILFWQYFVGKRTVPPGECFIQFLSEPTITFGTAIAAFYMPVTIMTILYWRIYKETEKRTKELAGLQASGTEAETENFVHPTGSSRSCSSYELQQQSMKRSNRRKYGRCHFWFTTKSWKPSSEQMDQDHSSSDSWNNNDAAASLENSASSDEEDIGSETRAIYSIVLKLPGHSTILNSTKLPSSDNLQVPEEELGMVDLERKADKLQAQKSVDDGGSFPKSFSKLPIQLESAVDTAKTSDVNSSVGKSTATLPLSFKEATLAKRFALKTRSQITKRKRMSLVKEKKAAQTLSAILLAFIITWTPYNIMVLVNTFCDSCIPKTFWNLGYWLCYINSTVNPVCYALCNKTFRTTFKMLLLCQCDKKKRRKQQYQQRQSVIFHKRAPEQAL

[17] = target: 5-hydroxytryptamine receptor 2A (Homo sapiens, UniProt P28223); experiment: Displacement of [3H] Ketanserin from 5HT2A receptor (unknown origin)
5-hydroxytryptamine receptor 2A, sequence (P28223 whole entry): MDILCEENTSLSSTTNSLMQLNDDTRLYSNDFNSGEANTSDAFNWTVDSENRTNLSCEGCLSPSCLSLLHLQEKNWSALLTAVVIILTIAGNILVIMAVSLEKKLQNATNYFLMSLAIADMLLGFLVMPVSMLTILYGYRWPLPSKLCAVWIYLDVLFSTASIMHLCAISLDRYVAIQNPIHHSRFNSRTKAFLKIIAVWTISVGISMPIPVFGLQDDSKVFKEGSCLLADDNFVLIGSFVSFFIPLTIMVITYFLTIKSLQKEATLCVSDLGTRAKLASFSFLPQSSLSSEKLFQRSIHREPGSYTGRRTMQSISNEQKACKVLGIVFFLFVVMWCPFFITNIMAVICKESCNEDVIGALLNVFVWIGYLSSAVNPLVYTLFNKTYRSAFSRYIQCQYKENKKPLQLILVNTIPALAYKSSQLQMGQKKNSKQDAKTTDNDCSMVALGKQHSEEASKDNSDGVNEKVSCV

[18] = target: Kappa-type opioid receptor (Homo sapiens, UniProt P41145); experiment: Displacement of [3H] diprenorphine from kappa opioid receptor (unknown origin); how it was run: as §1
Kappa-type opioid receptor, sequence (P41145 whole entry): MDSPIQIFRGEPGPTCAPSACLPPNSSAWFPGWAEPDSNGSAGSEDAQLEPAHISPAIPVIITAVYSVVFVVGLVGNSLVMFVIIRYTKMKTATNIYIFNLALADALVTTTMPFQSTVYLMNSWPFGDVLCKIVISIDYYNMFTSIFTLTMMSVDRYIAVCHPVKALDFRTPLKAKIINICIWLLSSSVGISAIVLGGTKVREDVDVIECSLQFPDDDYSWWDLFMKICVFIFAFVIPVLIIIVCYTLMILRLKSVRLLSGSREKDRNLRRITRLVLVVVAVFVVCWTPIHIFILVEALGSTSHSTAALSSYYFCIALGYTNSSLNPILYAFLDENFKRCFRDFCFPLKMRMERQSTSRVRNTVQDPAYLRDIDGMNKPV

[19] = target: T1, D(2) dopamine receptor; experiment: Displacement of [3H] Spiperone from human D2L receptor expressed in CHO cells by competitive radioligand binding assay; format: cell-based
[20] = Drug metabolism in Sprague-Dawley rat liver microsomes assessed as metabolite formation at 20 uM measured after 120 mins in presence of NADPH by LC-ESI-MS analysis; format: ADME, Microsome; settings: 2 h
[21] = target: T8, D(4) dopamine receptor (Homo sapiens, UniProt P21917); experiment: Displacement of [3H] Spiperone from human D4.4 receptor expressed in CHO cells by competitive radioligand binding assay; format: cell-based
T8 sequence (P21917 whole entry): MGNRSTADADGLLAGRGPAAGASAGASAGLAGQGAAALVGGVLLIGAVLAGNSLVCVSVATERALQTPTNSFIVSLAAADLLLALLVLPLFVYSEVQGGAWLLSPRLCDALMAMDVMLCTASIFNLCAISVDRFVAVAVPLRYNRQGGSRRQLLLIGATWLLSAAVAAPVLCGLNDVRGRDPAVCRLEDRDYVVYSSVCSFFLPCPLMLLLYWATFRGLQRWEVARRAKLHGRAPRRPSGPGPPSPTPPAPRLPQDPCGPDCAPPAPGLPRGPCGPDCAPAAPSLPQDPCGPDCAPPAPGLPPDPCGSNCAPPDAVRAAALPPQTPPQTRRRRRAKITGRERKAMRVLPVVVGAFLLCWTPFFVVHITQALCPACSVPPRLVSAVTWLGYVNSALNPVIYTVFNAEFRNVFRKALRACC

[22] = species on record: Homo sapiens; experiment: Selectivity index, ratio of Ki for displacement of [3H] Spiperone from human D3 receptor expressed in CHO cells to Ki for displacement of [3H] Spiperone from human D4.4 receptor expressed in CHO cells; format: cell-based
How it was run: (§2)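 Competition binding against [3H]spiperone on membranes of CHO cells stably expressing cloned human D2L, D2S, D3 or D4.4 receptors. Ki from monophasic curve fits; mean ± SEM of three to seven experiments, each in triplicate. Selectivity calculated as Ki(D2L, D2S or D3) divided by Ki(D4.4).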

[23] = target: T8, D(4) dopamine receptor; experiment: Agonist activity at human D4 receptor expressed in HEK293T cells co-expressing G-alphaqi assessed as accumulation of inositol monophosphate using d2-labelled IP1 conjugate incubated for 90 mins by HTRF assay; format: functional, cell-based
[24] = species on record: Homo sapiens; experiment: Selectivity index, ratio of Ki for displacement of [3H] Spiperone from human D2S receptor expressed in CHO cells to Ki for displacement of [3H] Spiperone from human D4.4 receptor expressed in CHO cells; format: cell-based; how it was run: as §2
[25] = target: T8, D(4) dopamine receptor; format: cell-based, HEK293
[26] = target: T8, D(4) dopamine receptor; experiment: Antagonist activity at […] D4 receptor (unknown origin) expressed in HEK293 cells co-expressing beta-arrestin2 assessed as inhibition of quinpirole-induced beta-arrestin2 recruitment preincubated for 30 mins followed by quinpirole addition and further incubated for 6 hrs by Path-Hunter assay; format: cell-based
[27] = species on record: Homo sapiens; experiment: Selectivity index, ratio of Ki for displacement of [3H] Spiperone from human D2L receptor expressed in CHO cells to Ki for displacement of [3H] Spiperone from human D4.4 receptor expressed in CHO cells; format: cell-based; how it was run: as §2

D(3) dopamine receptor, sequence (P35462 whole entry): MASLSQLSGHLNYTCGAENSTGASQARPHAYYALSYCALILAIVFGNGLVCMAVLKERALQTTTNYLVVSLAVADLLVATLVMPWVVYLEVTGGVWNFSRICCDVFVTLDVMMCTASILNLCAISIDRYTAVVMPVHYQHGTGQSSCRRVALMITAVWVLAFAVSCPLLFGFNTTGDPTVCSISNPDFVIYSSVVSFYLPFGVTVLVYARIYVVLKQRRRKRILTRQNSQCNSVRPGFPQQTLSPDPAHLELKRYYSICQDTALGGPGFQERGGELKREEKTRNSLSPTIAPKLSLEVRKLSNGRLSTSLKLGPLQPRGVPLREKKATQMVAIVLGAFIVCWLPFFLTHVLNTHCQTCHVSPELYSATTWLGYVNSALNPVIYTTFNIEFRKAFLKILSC

Ki [1]: 170 nM | Ki [2]: 200 nM | Ki [3]: 73 nM | Ki [4]: 10000 nM | Ki [5]: 2000 nM | Ki [6]: 13000 nM | Ki [7]: 17 nM | Ki [8]: 340 nM | Ki [9]: 1800 nM | remaining at 2 h, 20 µM [10]: 10% | Ki [11]: 14000 nM | Activity [12]: inactive | Ki [13]: 1.7 nM | Ki [14]: 25000 nM | Ki [15]: 400 nM | Ki [16]: 25000 nM | Ki [17]: 65 nM | Ki [18]: 3900 nM | Ki [19]: 77 nM | Drug metabolism [20]: Metabolite_Detected
Compound: COc1ccccc1N1CCN(CCCNC(=O)NN(Cc2ccccc2)c2ccccc2)CC1

Ki [1]: 25 nM | Ki [21]: 0.55 nM | EC50 [23]: 1.8 nM | Ki [3]: 4.3 nM | EC50 [25]: 340 nM | IC50 [26]: 49 nM | Ki [19]: 6.6 nM
Compound: COc1ccccc1N1CCN(CCCNC(=O)NN(Cc2ccccc2)c2ccc(F)cc2)CC1
Ratio Ki [22]: 45 | Ratio Ki [24]: 7.8 | Ratio Ki [27]: 12

Reference: ChEMBL document CHEMBL4321823, “Benzyl Phenylsemicarbazides: A Chemistry-Driven Approach Leading to G Protein-Biased Dopamine D4 Receptor Agonists with High Subtype Selectivity” (J Med Chem, 2019)
